Test results from PMC8451793 (Journal of Orthopaedic Research, 2020).

Experiments:
hMSCs and rTDSCs = assay: Tenocyte differentiation, immunostaining for tenocyte markers; type: cell-based, human, rat
Procedure, shortened: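 Cells incubated at 37°C, 5% CO2 with test compound across a dose range or DMSO; rTDSCs treated 4 days (representative images at 1.5 μM). Fixed and immunostained for SCXA, TNMD, TNC, MKX, THBS4 and type I/III collagens; secondary antibody alone as negative control; BMP + FGF as positive control. High-content imaging; percent of total cells marker-positive; n = 4, mean ± SD.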

[1] = test system: CLK-mediated phosphorylation of SRSF1, SRSF4, SRSF5, SRSF6 in rTDSCs and hMSCs; assay: Western blot of phospho-SRSFs; type: cell-based, human, rat
Procedure, shortened: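 rTDSCs treated with test compound or DMSO for 24 h at 37°C, 5% CO2. Total protein extracted in RIPA buffer. Phospho-SRSF levels detected by Western blot with specific primary and secondary antibodies.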

For `COc1ccc2c(c1)[nH]c1c(C)nccc12` [harmine], the “Potency in promoting tenocyte differentiation relative to SM04755” value (hMSCs and rTDSCs) was “less potent than SM04755” and the “CLK-mediated phosphorylation of SRSF1, SRSF4, SRSF5 and SRSF6” value [1] was “no effects”.
